Measurements reported in ChEMBL document CHEMBL4387709, “Discovery of Quinoline Analogues as Potent Antivirals against Enterovirus D68 (EV-D68)” (J Med Chem, 2019).
pEC50: −log10 of the molar value. Activity calls are given as the source filed them. No cut-off for these calls is given here.

Tests used:
enterovirus D68 [1] = experiment: Antiviral activity against Enterovirus D68 US/KY/14-18953 infected in human RD cells assessed as inhibition of virus-induced cytopathic effect incubated for 5 mins under shaking condition and measured after 3 days by neutral red dye-based photometric method; format: functional, organism-based; settings: Enterovirus D, US/KY/14-18953, RD
Procedure, shortened: (§1)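 RD cells seeded one day ahead to ~90% confluence, PBS (Mg/Ca) wash, infected at ~MOI 0.01 with EV-D68 in DMEM/2% FBS/30 mM MgCl2 at 33 °C, 5% CO2. Compounds and 1% P/S added after 1 h. Plates shaken ~5 min, held 3 days, viable cells stained with neutral red (66 µg/ml), A540 read. EC50 from dose-response fits, triplicates.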

RD [2] = experiment: Inhibition of 2C protein in Enterovirus D68 US/KY/14-18953 infected in human RD cells assessed as reduction of VP1 expression at 1 uM measured at 9 hrs post infection by Western blot analysis; format: cell-based
Procedure, shortened: (§2)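 Equal protein separated and blotted to PVDF. Probed with rabbit anti-VP1 and mouse anti-GAPDH (1:3,000), HRP secondary, chemiluminescent detection. Mean of two independent experiments ± SD.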

RD [3] = experiment: Inhibition of 2C protein in Enterovirus D68 US/KY/14-18953 infected in human RD cells assessed as reduction of VP1 expression at 1 uM measured at 9 hrs post infection by DAPI-staining based microscopy; format: cell-based
Procedure, shortened: (§3)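 Fixed at 9 hpi (4% formaldehyde), 0.2% Triton X-100 permeabilized, blocked with 10% bovine serum. Stained with rabbit anti-VP1 plus Alexa-488 secondary, nuclei with 300 nM DAPI. Confocal microscopy.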

RD [4] = experiment: Inhibition of 2C protein in Enterovirus D68 US/KY/14-18953 infected in human RD cells assessed as reduction of viral RNA synthesis at 1 uM measured at 9 hrs post infection by reagent-based RT-qPCR method relative to control; format: cell-based
Procedure, shortened: (§4)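 DNase-treated. 1.2 µg reverse-transcribed with oligo(dT)18. qPCR run 95 °C 10 min, then 40 cycles of 95 °C 15 s/60 °C 60 s, with melt curve. Compared with DMSO control, one-way ANOVA, mean of two experiments ± SD.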

Influenza A virus = experiment: Antiviral activity against Influenza A virus (A/California/07/2009(H1N1)) at 10 uM after 2 days by plaque assay; format: functional, organism-based
Influenza B virus = experiment: Antiviral activity against Influenza B virus (B/Brisbane/60/2008) at 10 uM after 2 days by plaque assay; format: functional, organism-based
enterovirus D68 [5] = experiment: Antiviral activity against Enterovirus D68 US/IL/14-18956 infected in human RD cells assessed as inhibition of virus-induced cytopathic effect incubated for 5 mins under shaking condition and measured after 3 days by neutral red dye-based photometric method; format: functional, organism-based; settings: Enterovirus D, US/IL/14-18956, RD; procedure, shortened: as §1
enterovirus D68 [6] = experiment: Antiviral activity against Enterovirus D68 US/MO/14-18947 infected in human RD cells assessed as inhibition of virus-induced cytopathic effect incubated for 5 mins under shaking condition and measured after 3 days by neutral red dye-based photometric method; format: functional, organism-based; settings: Enterovirus D, US/MO/14-18947, RD; procedure, shortened: as §1
enterovirus D68 [7] = experiment: Antiviral activity against Enterovirus D68 US/MO/14-18949 infected in human RD cells assessed as inhibition of virus-induced cytopathic effect incubated for 5 mins under shaking condition and measured after 3 days by neutral red dye-based photometric method; format: functional, organism-based; settings: Enterovirus D, US/MO/14-18949, RD; procedure, shortened: as §1
enterovirus D68 [8] = experiment: Antiviral activity against Enterovirus D68 […] infected in human RD cells assessed as inhibition of virus-induced cytopathic effect incubated for 5 mins under shaking condition and measured after 3 days by neutral red dye-based photometric method; format: functional, organism-based; settings: Enterovirus D; procedure, shortened: as §1
A549 = experiment: Cytotoxicity against human A549 cells after 3 days by neutral red dye-based photometric method; format: cell-based; settings: a549, 72 h
Procedure, shortened: (§5)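 Uninfected cells run as in the CPE assay (33 °C, 3 days, same media) with compound. Viability by neutral red staining and 540 nm absorbance. CC50 from dose-response curves, triplicate experiments.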

HeLa = experiment: Cytotoxicity against human HeLa cells after 3 days by neutral red dye-based photometric method; format: cell-based; settings: 72 h; procedure, shortened: as §5
enterovirus D68 [9] = experiment: Antiviral activity against Enterovirus D68 US/KY/14-18953 infected in human A172 cells assessed as inhibition of virus-induced cytopathic effect incubated for 5 mins under shaking condition and measured after 3 days by neutral red dye-based photometric method; format: functional, organism-based; settings: Enterovirus D, US/KY/14-18953, A 172
Procedure, shortened: (§6)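 A172 cells (DMEM, 10% FBS) grown ~90% confluent, infected with EV-D68 at ~MOI 0.3 in DMEM/2% FBS/30 mM MgCl2 and kept at 33 °C. P/S and compounds added 1 h later. Brief orbital shaking, then 3-day incubation. Neutral red staining with 540 nm absorbance. EC50 from best-fit dose-response curves in triplicate.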

A 172 = experiment: Cytotoxicity against human A172 cells after 3 days by neutral red dye-based photometric method; format: cell-based; settings: a 172, 72 h; procedure, shortened: as §5
enterovirus D68 [10] = experiment: Antiviral activity against Enterovirus D68 US/KY/14-18953 infected in human SH-SY5Y cells assessed as inhibition of virus-induced cytopathic effect incubated for 5 mins under shaking condition and measured after 3 days by neutral red dye-based photometric method; format: functional, organism-based; settings: Enterovirus D, US/KY/14-18953, SH-SY5Y
Procedure, shortened: (§7)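 Virus at ~MOI 1 applied to SH-SY5Y cells (50% DMEM/50% F-12, 10% FBS) at ~90% confluence in DMEM/2% FBS/30 mM MgCl2 at 33 °C. Compounds added after 1 h with 1% P/S, shaken ~5 min, incubated 3 days. Viability read by neutral red uptake (A540). EC50 fitted from dose-response, triplicate.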

SH-SY5Y = experiment: Cytotoxicity against human SH-SY5Y cells after 3 days by neutral red dye-based photometric method; format: cell-based; settings: 72 h; procedure, shortened: as §5
enterovirus D68 [11] = experiment: Antiviral activity against Enterovirus D68 US/MO/14-18947 infected in human A172 cells assessed as inhibition of virus-induced cytopathic effect incubated for 5 mins under shaking condition and measured after 3 days by neutral red dye-based photometric method; format: functional, organism-based; settings: Enterovirus D, US/MO/14-18947, A 172; procedure, shortened: as §6
enterovirus D68 [12] = experiment: Antiviral activity against Enterovirus D68 US/MO/14-18947 infected in human SH-SY5Y cells assessed as inhibition of virus-induced cytopathic effect incubated for 5 mins under shaking condition and measured after 3 days by neutral red dye-based photometric method; format: functional, organism-based; settings: Enterovirus D, US/MO/14-18947, SH-SY5Y; procedure, shortened: as §7
[13] = Inhibition of sodium channel in rat dorsal root ganglia neurons assessed as reduction in veratridine-induced intracellular calcium influx at 2 to 50 uM after overnight incubation by Fura-2AM dye based fluorescence microscopy; format: cell-based
RD [14] = experiment: Inhibition of 2C protein in Enterovirus D68 US/KY/14-18953 infected in human RD cells assessed as reduction of VP1 expression at 3 uM measured at 9 hrs post infection by DAPI-staining based microscopy; format: cell-based; procedure, shortened: as §3
RD [15] = experiment: Inhibition of 2C protein in Enterovirus D68 US/KY/14-18953 infected in human RD cells assessed as reduction of VP1 expression at 3 uM measured at 9 hrs post infection by Western blot analysis; format: cell-based; procedure, shortened: as §2
RD [16] = experiment: Inhibition of 2C protein in Enterovirus D68 US/KY/14-18953 infected in human RD cells assessed as reduction of viral RNA level at 3 uM measured at 9 hrs post infection by RT-qPCR method relative to control; format: cell-based; procedure, shortened: as §4
[17] = Inhibition of sodium channel in rat dorsal root ganglia neurons assessed as reduction in veratridine-induced intracellular calcium influx at 20 to 50 uM after overnight incubation by Fura-2AM dye based fluorescence microscopy; format: cell-based
[18] = Cytotoxicity against human RD cells after 3 days by neutral red dye-based photometric method; format: cell-based; settings: RD cells
[19] = Selectivity index, ratio of CC50 for human RD cells to EC50 for Enterovirus D68 US/KY/14-18953 infected in human RD cells; format: toxicity, cell-based; settings: read-out: Ratio CC50/EC50

SMILES | pEC50 (enterovirus D68 [1]) | inhibition (RD [2]) | inhibition (RD [3]) | inhibition (RD [4]) [%] | Activity (Influenza A virus) | Activity (Influenza B virus) | pEC50 (enterovirus D68 [5]) | pEC50 (enterovirus D68 [6]) | pEC50 (enterovirus D68 [7]) | pEC50 (enterovirus D68 [8]) | CC50 (A549) [nM] | CC50 (HeLa) [nM] | pEC50 (enterovirus D68 [9]) | CC50 (A 172) [nM] | pEC50 (enterovirus D68 [10]) | CC50 (SH-SY5Y) [nM] | pEC50 (enterovirus D68 [11]) | pEC50 (enterovirus D68 [12]) | further results
CN(C)CCNC(=O)c1cc(-c2cccs2)nc2ccccc12 | 7.40 | Active | Active | > 99 | inactive | inactive | 7.22 | 7.22 | 7.30 | 7.30 | 98800 | 51200 | 7.70 | 73800 | 7.00 | 136000 | 7.00 | 8.00 | 
CN(C)CCNC(=O)c1cc(-c2ccccc2)nc2ccccc12 | 6.40 | Active | Active | > 99 | inactive | inactive | 6.70 | 6.52 | 6.22 | 6.22 | 121000 | 68700 | 6.40 | 88400 | 6.40 | > 300000 | 6.52 | 6.70 | inhibition (INH) [13]: Not Active
CCCCOc1cc(C(=O)NCCN(CC)CC)c2ccccc2n1 [DIBUCAINE] | 5.28 | inactive |  |  | inactive | inactive |  | 5.46 | 5.54 | 5.70 | 37500 | 36000 | 5.43 | > 30000 | 5.77 | > 30000 | 5.72 | 5.72 | inhibition (RD [14]): Active; inhibition (RD [15]): Active; inhibition (RD [16]): 80%; inhibition (INH) [17]: Active
N=C(N)N [GUANIDINE] | 3.66 |  |  |  |  |  |  |  |  |  |  |  |  |  |  |  |  |  | CC50 at 72 h [18]: > 300000 nM; selectivity ratio [19]: > 1.4
